Assays:
[1] = test system: platinum-resistant colorectal tumours; conditions: cited from earlier work
A431 carcinoma cells = experiment: Dark and light toxicity with a 740 nm LED lamp, phase contrast images; assay type: cell-based, human
[2] = Stability in aqueous media by ESR and 51V NMR spectroscopy; assay type: physicochemical
Outline: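 A 50 mM DMSO stock was diluted to 4.0 mM in DI water (pH 7.19) and kept in subdued light at room temperature. ESR spectra were recorded at room temperature immediately and at 24, 48 and 72 h. 51V NMR spectra of the 4.0 mM solutions were taken at 0, 24, 48 and 72 h and at seven days. Control: 4.0 mM NaVO3, pH 7.19.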

HFF cells = experiment: Dark and light toxicity with a 740 nm LED lamp, phase contrast images; assay type: cell-based, human; conditions: for light enhancement of cytopathic effect compared to dark toxicity, HFF: 740 nm red light 60 minutes, then 24 hours dark
fibrosarcoma cells = conditions: room-light or red-light exposure; cited from earlier work
[3] = test system: amelanotic malignant melanoma cells; experiment: Dark and light toxicity with a 60 W tungsten lamp, phase contrast images; assay type: cell-based, human
Outline: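 ATCC amelanotic melanoma line (from a person) grown at 37 °C, 5% CO2 in high-glucose DMEM with 10% FBS, 0.5% pen-strep, 1% glutamine and 1% non-essential amino acids. 10^5 cells/well seeded; after 24 h, medium swapped for test compound at 5 or 20 µM. After 24 h, cells irradiated 30 min with a 60 W tungsten lamp or kept dark. Phase-contrast images at 10x taken 3 h later. Untreated cells served as control.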

[4] = test system: murine embryonic fibroblasts; conditions: room-light or red-light exposure; cited from earlier work
[5] = test system: metastases of solid tumours; conditions: cited from earlier work
[6] = test system: cisplatin-resistant ovarian and testicular cancer cell lines; conditions: cited from earlier work
[7] = 4.0 mM in water, pH 7.19, room temperature, day seven

[Cl-].[Cl-].[Cl-].[Cl-].[Ru+3].c1ccc2[nH][nH+]cc2c1.c1ccc2[nH]ncc2c1.c1ccc2[nH]ncc2c1 [KP1019]
activity against platinum-resistant colorectal tumours [1]: excellent activity

[Ru(pbt)2(phen2DTT)VO(sal-L-tryp)]Cl2
changes in cell morphology of A431 cells (A431 carcinoma cells; 5 μM, dark and light exposure): only slight changes in cell morphology | cytopathic effect on A431 cells (A431 carcinoma cells; 20 μM): anticancer cytopathic effect | light enhancement of cancer cell death compared to [Ru(pbt)2(tpphz)VO(sal-L-tryp)]Cl2 treated cells (A431 carcinoma cells; 740 nm light, A431): more pronounced light enhancement of cancer cell death | light enhancement of cytopathic effect compared to dark toxicity, A431 (A431 carcinoma cells; 740 nm red light 60 minutes, then 24 hours dark): light enhanced cytopathic effects | change in intensity of ESR spectra ([2]; 4.0 mM in water, pH 7.19, room temperature, 0, 24, 48, and 72 hours): no decrease in intensity | vanadium(V) species by 51V NMR [2, 7]: a weak, broad peak at −543 ppm | vanadium(V) species by 51V NMR ([2]; 4.0 mM in water, pH 7.19, room temperature, up to 72 hours): absence of any vanadium(V) species | stability in aqueous media (oxidation of vanadium(IV) centre) ([2]; standing at room temperature, pH 7.19): considerable stability | changes in morphology of HFF cells (HFF cells; 5 μM and 20 μM, dark and light exposure): only minor changes in morphology | light enhancement of cytopathic effect compared to dark toxicity, HFF (HFF cells): no effect

sodium diaqua-4,4',4”,4”'tetrasulfophthalocyaninecobaltate(II) [Na4[Co(tspc)(H2O)2]]
cytotoxic activity (fibrosarcoma cells): no cytotoxic activity | apoptosis of melanoma cells, dark ([3]; 5.0 and 20.0 μM, incubated in the dark one day): do not show significant apoptosis | impact on melanoma cells under illumination ([3]; 5 or 20 μM, 60 W tungsten lamp 30 minutes): no impact | cytotoxic activity [4]: no cytotoxic activity

CS(C)=O.[Cl-].[Cl-].[Cl-].[Cl-].[Ru+3].c1c[nH+]c[nH]1.c1c[nH]cn1 [NAMI-A]
activity against development and growth of metastases of solid tumours [5]: particularly active

[Ru(pbt)2(tpphz)VO(sal-L-tryp)]Cl2
vanadium(V) species by 51V NMR [2, 7]: a weak, broad peak at −543 ppm | light enhancement of cytopathic effect compared to dark toxicity, HFF (HFF cells): no effect

Cc1ccnc2c1ccc1c(C)ccnc12.Cc1ccnc2c1ccc1c(C)ccnc12.O=S(=O)([O-])[O-].[O]=[V+2] [metvan, bis(4,7-dimethyl-1,10-phenanthroline)sulfatooxovanadium(IV)]
effectiveness against cisplatin-resistant ovarian and testicular cancer cell lines [6]: highly effective

From PMC3751419 (Dalton transactions (Cambridge, England : 2003), 2013)
